No end group written: not given here.
Key:
RXRα = biological target: T1, RXRα (Homo sapiens, UniProt P19793); assay: Gal4-RXRα transactivation assay in HEK-293-luciferase reporter cells; format: cell-based
T1 sequence (P19793 1-462): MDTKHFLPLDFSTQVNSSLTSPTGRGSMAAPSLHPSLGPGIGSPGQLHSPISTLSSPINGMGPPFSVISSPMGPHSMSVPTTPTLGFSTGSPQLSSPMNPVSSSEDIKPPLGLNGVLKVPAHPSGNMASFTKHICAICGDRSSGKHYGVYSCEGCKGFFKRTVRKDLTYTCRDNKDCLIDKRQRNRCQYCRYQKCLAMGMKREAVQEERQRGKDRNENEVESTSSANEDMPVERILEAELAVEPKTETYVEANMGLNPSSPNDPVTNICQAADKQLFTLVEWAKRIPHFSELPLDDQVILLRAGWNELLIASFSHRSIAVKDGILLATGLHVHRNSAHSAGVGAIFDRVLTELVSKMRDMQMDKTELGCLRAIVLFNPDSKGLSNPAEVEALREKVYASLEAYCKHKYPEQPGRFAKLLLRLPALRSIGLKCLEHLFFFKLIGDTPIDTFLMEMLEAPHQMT

[1] = biological target: T2, GST-RXRα LBD with D22 coactivator peptide (Homo sapiens, UniProt P19793); assay: TR-FRET RXR LBD-coactivator peptide recruitment assay, D22 peptide; format: biochemical; settings: in combination with a low concentration of CD3254 agonist (Figure S2)
T2 sequence (P19793 227-458 limits assumed): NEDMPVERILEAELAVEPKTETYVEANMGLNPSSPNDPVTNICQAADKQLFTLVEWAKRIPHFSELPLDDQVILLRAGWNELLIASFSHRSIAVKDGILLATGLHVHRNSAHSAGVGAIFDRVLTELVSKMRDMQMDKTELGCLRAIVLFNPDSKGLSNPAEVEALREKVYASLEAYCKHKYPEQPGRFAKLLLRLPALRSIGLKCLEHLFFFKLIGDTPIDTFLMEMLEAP
Procedure, shortened: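 5 nM GST-RXRα LBD incubated at room temperature with 150 nM fluorescein-D22 peptide in 25 mM Hepes pH 7.4, 100 mM NaCl, 0.025% BSA, 5% glycerol, 0.005% Tween-20, 2.5 mM DTT. Ligand or DMSO (≤1%) added; 2 nM Tb-anti-GST antibody for detection. After 4 h, TR-FRET read at 495 and 520 nm. The 520/495 ratio was expressed as Delta F% against controls lacking GST-RXRα.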

Jurkat T cells = assay: CellTiter-GLO cell viability/proliferation assay; settings: 4 μM, 24 h (Table 1)
recombinant IKKβ = biological target: T3, recombinant IKKβ (Homo sapiens, UniProt O14920); assay: LANCE Ultra TR-FRET kinase assay, recombinant IKKβ; format: biochemical
T3 sequence (O14920 1-756): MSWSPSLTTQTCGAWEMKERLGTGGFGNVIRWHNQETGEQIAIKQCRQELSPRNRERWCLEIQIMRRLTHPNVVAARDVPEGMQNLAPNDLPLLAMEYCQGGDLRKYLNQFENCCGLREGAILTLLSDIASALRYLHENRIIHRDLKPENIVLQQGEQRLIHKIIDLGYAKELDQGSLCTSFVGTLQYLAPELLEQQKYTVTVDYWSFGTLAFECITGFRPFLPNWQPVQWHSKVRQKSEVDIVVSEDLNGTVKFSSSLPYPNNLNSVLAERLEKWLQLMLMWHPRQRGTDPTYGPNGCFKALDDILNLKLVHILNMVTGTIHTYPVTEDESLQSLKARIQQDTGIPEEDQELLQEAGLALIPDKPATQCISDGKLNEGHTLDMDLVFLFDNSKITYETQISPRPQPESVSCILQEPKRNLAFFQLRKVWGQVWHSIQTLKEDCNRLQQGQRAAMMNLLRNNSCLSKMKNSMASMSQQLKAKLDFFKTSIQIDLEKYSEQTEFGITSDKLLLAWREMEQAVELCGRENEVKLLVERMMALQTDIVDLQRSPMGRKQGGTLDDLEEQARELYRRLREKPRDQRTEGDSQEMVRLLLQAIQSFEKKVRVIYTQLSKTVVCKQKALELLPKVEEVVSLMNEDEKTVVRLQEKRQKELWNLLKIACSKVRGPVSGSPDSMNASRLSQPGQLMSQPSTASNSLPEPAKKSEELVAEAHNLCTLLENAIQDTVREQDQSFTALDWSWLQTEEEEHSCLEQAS
Procedure, shortened: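 Purified recombinant IKKβ (1 nM) in Hepes pH 7.4 buffer with MgCl₂, EGTA, DTT and Tween-20; 50 nM ULight-IκBα peptide substrate; 1.25 μM ATP. Runs 1 h at room temperature, then stopped with 20 mM EDTA plus 2 nM Eu-labelled phospho-specific antibody for TR-FRET. Activity is % of solvent control, 3–4 experiments in triplicate.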

recombinant IKKε = biological target: T4, recombinant IKKε (Homo sapiens, UniProt Q14164); assay: LANCE Ultra TR-FRET kinase assay, recombinant IKKε; format: biochemical; settings: 20 μM AdAr; ATP near apparent Km; vs solvent control; ± SD, 3–4 experiments
T4 sequence (Q14164 1-716): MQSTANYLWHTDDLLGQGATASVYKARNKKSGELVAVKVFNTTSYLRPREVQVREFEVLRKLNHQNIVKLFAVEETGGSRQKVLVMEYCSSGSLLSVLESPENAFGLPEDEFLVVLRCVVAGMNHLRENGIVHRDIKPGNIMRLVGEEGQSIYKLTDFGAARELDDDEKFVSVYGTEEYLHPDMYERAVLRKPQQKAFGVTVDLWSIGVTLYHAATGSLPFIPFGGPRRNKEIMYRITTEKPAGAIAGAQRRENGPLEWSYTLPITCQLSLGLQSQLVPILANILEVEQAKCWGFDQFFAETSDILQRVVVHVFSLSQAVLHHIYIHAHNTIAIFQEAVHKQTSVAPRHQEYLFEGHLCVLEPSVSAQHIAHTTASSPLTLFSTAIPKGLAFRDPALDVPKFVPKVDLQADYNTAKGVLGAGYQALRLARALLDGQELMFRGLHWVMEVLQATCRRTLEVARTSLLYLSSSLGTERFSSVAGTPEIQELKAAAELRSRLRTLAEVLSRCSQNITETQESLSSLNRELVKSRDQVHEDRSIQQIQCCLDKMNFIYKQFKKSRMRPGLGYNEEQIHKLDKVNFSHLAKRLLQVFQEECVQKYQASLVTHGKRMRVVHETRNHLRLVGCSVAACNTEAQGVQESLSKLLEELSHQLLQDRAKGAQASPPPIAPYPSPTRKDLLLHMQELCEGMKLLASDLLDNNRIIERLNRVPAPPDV
Procedure, shortened: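 Recombinant IKKε enzyme, 2 nM final, in Hepes pH 7.4 kinase buffer (10 mM MgCl₂, 1 mM EGTA, 2 mM DTT, 0.01% Tween-20). Substrate was 50 nM ULight-rpS6, with 5 μM ATP, run 2 h at room temperature. The reaction was quenched with 20 mM EDTA containing 2 nM Eu-anti-phospho antibody. After 2 h, TR-FRET was read at 615 and 665 nm (340 nm excitation). Percent inhibition was taken versus solvent control; triplicate points.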

recombinant IKKα = biological target: T5, recombinant IKKα (Homo sapiens, UniProt O15111); assay: LANCE Ultra TR-FRET kinase assay, recombinant IKKα; format: biochemical; settings: 20 μM AdAr; ATP near apparent Km; vs solvent control; ± SD, 3–4 experiments
T5 sequence (O15111 1-745): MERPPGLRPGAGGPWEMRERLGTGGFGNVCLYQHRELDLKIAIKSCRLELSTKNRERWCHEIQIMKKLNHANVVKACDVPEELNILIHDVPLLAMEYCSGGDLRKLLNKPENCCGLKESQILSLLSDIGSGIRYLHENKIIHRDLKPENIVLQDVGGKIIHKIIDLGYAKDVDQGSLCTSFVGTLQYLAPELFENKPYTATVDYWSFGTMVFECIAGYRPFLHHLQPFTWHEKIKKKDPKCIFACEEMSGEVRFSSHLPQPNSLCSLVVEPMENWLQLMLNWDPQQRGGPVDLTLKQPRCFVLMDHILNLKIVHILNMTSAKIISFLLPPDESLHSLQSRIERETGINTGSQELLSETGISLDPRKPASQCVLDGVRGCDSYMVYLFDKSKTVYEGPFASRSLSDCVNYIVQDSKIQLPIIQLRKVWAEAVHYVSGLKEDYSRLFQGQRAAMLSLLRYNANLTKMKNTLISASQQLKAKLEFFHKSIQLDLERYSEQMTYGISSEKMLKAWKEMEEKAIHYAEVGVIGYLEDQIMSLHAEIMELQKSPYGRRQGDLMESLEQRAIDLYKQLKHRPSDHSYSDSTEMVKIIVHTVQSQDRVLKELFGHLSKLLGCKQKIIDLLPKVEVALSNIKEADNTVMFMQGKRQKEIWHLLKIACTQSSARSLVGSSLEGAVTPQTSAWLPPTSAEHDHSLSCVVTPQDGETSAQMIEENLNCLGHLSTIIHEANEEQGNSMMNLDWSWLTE
Procedure, shortened: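 Reaction stopped with 20 mM EDTA plus 2 nM Eu-labelled phospho-specific antibody. TR-FRET (ex 340 nm; 615/665 nm) read 2 h later. Counts normalized; inhibition relative to solvent control; triplicates.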

GST-RXRα LBD = assay: AlphaScreen or HTRF

Molecule: COCCOCOc1ccc(-c2ncc(-c3ccc(C(=O)O)cc3)s2)cc1C12CC3CC(CC(C3)C1)C2 [8c, 4-[2-(3-Adamantan-1-yl-4-[(2-methoxyethoxy)methoxy]phenyl)thiazol-5-yl]benzoic Acid]
- Gal4-RXRα transactivation, % of the maximum activity observed with control rexinoid CD3254 (RXRα; 4 μM AdAr, CD3254 1 μM): ~ 20%
- RXR Profile Agonist (fold induction of RXRα activity) (RXRα; AdArs 4 μM, positive control CD3254 1 μM, vs solvent control cells): 3 fold induction

Molecule: Cc1cc(O)c(C23CC4CC(CC(C4)C2)C3)cc1-c1ccc2cc(C(=O)O)ccc2c1Cl [4a]
- inhibition in Gal4-RXRα transactivation assay, antagonist mode (RXRα; 100 nM CD3254 plus 4 μM AdAr): 30%
- inhibition of RXRα LBD/D22 binding stimulated by CD3254 [1]: 25%
- inhibition of Jurkat cell viability (Jurkat T cells): > 85%
- potency against IKKβ relative to MX781 3 (times more potent) (recombinant IKKβ; ratio of IC50 values): about 2.5 times

Molecule: (E)-3-[2-(3-Acetamidopropoxy)-3-(adamant-1-yl)-4-hydroxybiphenyl-4-yl]acrylic Acid [2c]
- % Inhibition of IKK activity IKKε (recombinant IKKε): 14.4 ± 4.1%
- % Inhibition of IKK activity IKKα (recombinant IKKα): 5.0 ± 4.9%
- % Inhibition of IKK activity IKKβ (recombinant IKKβ; 20 μM AdAr, ATP near apparent Km, vs solvent control, ± SD, 3–4 experiments): 0%

Molecule: CCCCCOc1cc2c(cc1-c1cc(/C=C/C(=O)O)ccc1O)C(C)(C)CCC2(C)C [34, UVI3003, reference compound]
- inhibition of RXRα LBD/D22 binding stimulated by CD3254 [1]: complete inhibition

Molecule: Cc1cc(O)c(C23CC4CC(CC(C4)C2)C3)cc1-c1ccc(CC(=O)O)cc1Cl [6a]
- inhibition of RXRα LBD/D22 binding stimulated by CD3254 [1]: 25%

Molecule: O=C(O)c1ccc(-c2cnc(-c3ccc(O)c(C45CC6CC(CC(C6)C4)C5)c3)s2)cc1 [8a, 4-[2-(3-Adamantan-1-yl-4-hydroxyphenyl)thiazol-5-yl]benzoic Acid]
- inhibition of Jurkat cell viability (Jurkat T cells): > 85%

Molecule: fluorescein-LPYEGSLLLKLLRAPVEEV [fluorescein labeled D22 coactivator peptide]
- % inhibition of the CD3254-stimulated interaction (by 4a) (GST-RXRα LBD): 25%
- % inhibition of the CD3254-stimulated interaction (by 6a) (GST-RXRα LBD): 25%
- Delta F% (ligand: 4a) (GST-RXRα LBD): 29%
- Delta F% (ligand: 4b) (GST-RXRα LBD): 159%
- Delta F% (ligand: 5a) (GST-RXRα LBD): 487%
- Delta F% (ligand: 5b) (GST-RXRα LBD): 654%
- Delta F% (ligand: 5c) (GST-RXRα LBD): 113%
- Delta F% (ligand: 6b) (GST-RXRα LBD): 214%
- Delta F% (ligand: 7a) (GST-RXRα LBD): 156%
- Delta F% (ligand: 7c) (GST-RXRα LBD): 127%
- Delta F% (ligand: 8a) (GST-RXRα LBD): 94%
- Delta F% (ligand: 8b) (GST-RXRα LBD): 113%
- Delta F% (ligand: 8c) (GST-RXRα LBD): 133%
- Delta F% (ligand: 9c) (GST-RXRα LBD): 119%
- Delta F% (ligand: 10a) (GST-RXRα LBD): 102%
- Delta F% (ligand: 10c) (GST-RXRα LBD): 170%
- Delta F% (ligand: 9d) (GST-RXRα LBD): 87%
- Delta F% (ligand: CD3254 33) (GST-RXRα LBD): 416%
- Delta F% (no ligand) (GST-RXRα LBD): 100%

Molecule: CPSSHSSLTERHKILHRLLQEGSPSK (biotin on the added C-terminal lysine (-K-biotin)) [biotinylated SRC-1-676-700 peptide]
- Delta F% (ligand: 4a) (GST-RXRα LBD): 53%
- Delta F% (ligand: 4b) (GST-RXRα LBD): 187%
- Delta F% (ligand: 5a) (GST-RXRα LBD): 373%
- Delta F% (ligand: 5b) (GST-RXRα LBD): 437%
- Delta F% (ligand: 5c) (GST-RXRα LBD): 152%
- Delta F% (ligand: 6a) (GST-RXRα LBD): 81%
- Delta F% (ligand: 6b) (GST-RXRα LBD): 422%
- Delta F% (ligand: 7a) (GST-RXRα LBD): 162%
- Delta F% (ligand: 8a) (GST-RXRα LBD): 183%
- Delta F% (ligand: 8b) (GST-RXRα LBD): 117%
- Delta F% (ligand: 8c) (GST-RXRα LBD): 159%
- Delta F% (ligand: 9a) (GST-RXRα LBD): 116%
- Delta F% (ligand: 9b) (GST-RXRα LBD): 106%
- Delta F% (ligand: 9c) (GST-RXRα LBD): 122%
- Delta F% (ligand: 10a) (GST-RXRα LBD): 111%
- Delta F% (ligand: 10c) (GST-RXRα LBD): 172%
- Delta F% (ligand: 7d) (GST-RXRα LBD): 133%
- Delta F% (ligand: 8d) (GST-RXRα LBD): 115%
- Delta F% (ligand: 9d) (GST-RXRα LBD): 106%
- Delta F% (ligand: CD3254 33) (GST-RXRα LBD): 561%
- Delta F% (no ligand) (GST-RXRα LBD): 148%

Source: paper PMC6805150 (Bioorganic & medicinal chemistry, 2014)
